Results reported in ChEMBL document CHEMBL4689842, “EUbOPEN Chemogenomics Library wave 1” (2021).

Test system: HEK-293T
Experiment: Multiplex assay against HEK293T;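 on Population Tubulin-Different-Phenotype (%): share of the cells with healthy nuclei that show this phenotype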
Format: toxicity, cell-based
Conditions: human
In short: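 Compound was added to live cells that had been stained at seeding with Hoechst33342, BioTracker Green Microtubule Cytoskeleton Dye, MitoTracker Red and Annexin V Alexa Fluor 680, and imaging followed on a CQ1 microscope at 37°C and 5% CO2. CellPathfinder machine-learning gating divided cells into Hoechst high-intensity objects or normal cells, normal cells into healthy, pyknosed or fragmented nuclei, and pyknosed cells into mitotic or apoptotic. Tubulin, mitochondrial-mass and membrane-permeability phenotypes are per cents of healthy-nucleus cells.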

[1] = 12 h, 1 µM, compound concentration 1 uM, replicate 1
[2] = 12 h, 1 µM, compound concentration 1 uM, replicate 2
[3] = 12 h, 10 µM, compound concentration 10 uM, replicate 1
[4] = 12 h, 10 µM, compound concentration 10 uM, replicate 2
[5] = 24 h, 1 µM, compound concentration 1 uM, replicate 1
[6] = 24 h, 1 µM, compound concentration 1 uM, replicate 2
[7] = 24 h, 10 µM, compound concentration 10 uM, replicate 1
[8] = 24 h, 10 µM, compound concentration 10 uM, replicate 2
[9] = 48 h, 1 µM, compound concentration 1 uM, replicate 1
[10] = 48 h, 1 µM, compound concentration 1 uM, replicate 2
[11] = 48 h, 10 µM, compound concentration 10 uM, replicate 1
[12] = 48 h, 10 µM, compound concentration 10 uM, replicate 2

Structure (SMILES): COc1cc(N2CCN(C)CC2)ccc1Nc1ncc2c(n1)N(C)c1ccccc1C(=O)N2C
- Population Apoptotic (%) [1]: 46%
- Population Fragmented Nuclei (%) [1]: 8%
- Population Healthy Nuclei (%) [1]: 45%
- Population Hoechst High Intensity Objects (%) [1]: 6%
- Population Membrane Permeable-Phenotype (%) [1]: 1%
- Population Mitochondria Different-Phenotype (%) [1]: 90%
- Population Mitotic Cells (%) [1]: 53%
- Population Normal (%) [1]: 93%
- Population Pyknosed Nuclei (%) [1]: 45%
- Population Tubulin-Different-Phenotype (%) [1]: 40%
- Total Cell Count [1]: 359
- Population Apoptotic (%) [2]: 18%
- Population Fragmented Nuclei (%) [2]: 3%
- Population Healthy Nuclei (%) [2]: 37%
- Population Hoechst High Intensity Objects (%) [2]: 3%
- Population Membrane Permeable-Phenotype (%) [2]: 6%
- Population Mitochondria Different-Phenotype (%) [2]: 42%
- Population Mitotic Cells (%) [2]: 82%
- Population Normal (%) [2]: 96%
- Population Pyknosed Nuclei (%) [2]: 58%
- Population Tubulin-Different-Phenotype (%) [2]: 23%
- Total Cell Count [2]: 176
- Population Apoptotic (%) [3]: 62%
- Population Fragmented Nuclei (%) [3]: 12%
- Population Healthy Nuclei (%) [3]: 17%
- Population Hoechst High Intensity Objects (%) [3]: 13%
- Population Membrane Permeable-Phenotype (%) [3]: 23%
- Population Mitochondria Different-Phenotype (%) [3]: 92%
- Population Mitotic Cells (%) [3]: 37%
- Population Normal (%) [3]: 86%
- Population Pyknosed Nuclei (%) [3]: 70%
- Population Tubulin-Different-Phenotype (%) [3]: 84%
- Total Cell Count [3]: 172
- Population Apoptotic (%) [4]: 58%
- Population Fragmented Nuclei (%) [4]: 8%
- Population Healthy Nuclei (%) [4]: 15%
- Population Hoechst High Intensity Objects (%) [4]: 6%
- Population Membrane Permeable-Phenotype (%) [4]: 7%
- Population Mitochondria Different-Phenotype (%) [4]: 96%
- Population Mitotic Cells (%) [4]: 41%
- Population Normal (%) [4]: 93%
- Population Pyknosed Nuclei (%) [4]: 76%
- Population Tubulin-Different-Phenotype (%) [4]: 100%
- Total Cell Count [4]: 190
- Population Apoptotic (%) [5]: 38%
- Population Fragmented Nuclei (%) [5]: 4%
- Population Healthy Nuclei (%) [5]: 58%
- Population Hoechst High Intensity Objects (%) [5]: 6%
- Population Membrane Permeable-Phenotype (%) [5]: 1%
- Population Mitochondria Different-Phenotype (%) [5]: 75%
- Population Mitotic Cells (%) [5]: 61%
- Population Normal (%) [5]: 93%
- Population Pyknosed Nuclei (%) [5]: 37%
- Population Tubulin-Different-Phenotype (%) [5]: 26%
- Total Cell Count [5]: 423
- Population Apoptotic (%) [6]: 9%
- Population Fragmented Nuclei (%) [6]: 5%
- Population Healthy Nuclei (%) [6]: 48%
- Population Hoechst High Intensity Objects (%) [6]: 2%
- Population Membrane Permeable-Phenotype (%) [6]: 7%
- Population Mitochondria Different-Phenotype (%) [6]: 40%
- Population Mitotic Cells (%) [6]: 90%
- Population Normal (%) [6]: 97%
- Population Pyknosed Nuclei (%) [6]: 45%
- Population Tubulin-Different-Phenotype (%) [6]: 22%
- Total Cell Count [6]: 225
- Population Apoptotic (%) [7]: 69%
- Population Fragmented Nuclei (%) [7]: 9%
- Population Healthy Nuclei (%) [7]: 19%
- Population Hoechst High Intensity Objects (%) [7]: 10%
- Population Membrane Permeable-Phenotype (%) [7]: 13%
- Population Mitochondria Different-Phenotype (%) [7]: 96%
- Population Mitotic Cells (%) [7]: 30%
- Population Normal (%) [7]: 89%
- Population Pyknosed Nuclei (%) [7]: 71%
- Population Tubulin-Different-Phenotype (%) [7]: 93%
- Total Cell Count [7]: 170
- Population Apoptotic (%) [8]: 76%
- Population Fragmented Nuclei (%) [8]: 7%
- Population Healthy Nuclei (%) [8]: 20%
- Population Hoechst High Intensity Objects (%) [8]: 5%
- Population Membrane Permeable-Phenotype (%) [8]: 2%
- Population Mitochondria Different-Phenotype (%) [8]: 94%
- Population Mitotic Cells (%) [8]: 23%
- Population Normal (%) [8]: 94%
- Population Pyknosed Nuclei (%) [8]: 72%
- Population Tubulin-Different-Phenotype (%) [8]: 97%
- Total Cell Count [8]: 195
- Population Apoptotic (%) [9]: 36%
- Population Fragmented Nuclei (%) [9]: 8%
- Population Healthy Nuclei (%) [9]: 71%
- Population Hoechst High Intensity Objects (%) [9]: 8%
- Population Membrane Permeable-Phenotype (%) [9]: 1%
- Population Mitochondria Different-Phenotype (%) [9]: 23%
- Population Mitotic Cells (%) [9]: 63%
- Population Normal (%) [9]: 91%
- Population Pyknosed Nuclei (%) [9]: 19%
- Population Tubulin-Different-Phenotype (%) [9]: 11%
- Total Cell Count [9]: 613
- Population Apoptotic (%) [10]: 18%
- Population Fragmented Nuclei (%) [10]: 6%
- Population Healthy Nuclei (%) [10]: 72%
- Population Hoechst High Intensity Objects (%) [10]: 2%
- Population Membrane Permeable-Phenotype (%) [10]: 6%
- Population Mitochondria Different-Phenotype (%) [10]: 7%
- Population Mitotic Cells (%) [10]: 81%
- Population Normal (%) [10]: 97%
- Population Pyknosed Nuclei (%) [10]: 20%
- Population Tubulin-Different-Phenotype (%) [10]: 16%
- Total Cell Count [10]: 357
- Population Apoptotic (%) [11]: 69%
- Population Fragmented Nuclei (%) [11]: 16%
- Population Healthy Nuclei (%) [11]: 33%
- Population Hoechst High Intensity Objects (%) [11]: 15%
- Population Membrane Permeable-Phenotype (%) [11]: 3%
- Population Mitochondria Different-Phenotype (%) [11]: 100%
- Population Mitotic Cells (%) [11]: 30%
- Population Normal (%) [11]: 84%
- Population Pyknosed Nuclei (%) [11]: 49%
- Population Tubulin-Different-Phenotype (%) [11]: 91%
- Total Cell Count [11]: 210
- Population Apoptotic (%) [12]: 70%
- Population Fragmented Nuclei (%) [12]: 11%
- Population Healthy Nuclei (%) [12]: 28%
- Population Hoechst High Intensity Objects (%) [12]: 10%
- Population Membrane Permeable-Phenotype (%) [12]: 1%
- Population Mitochondria Different-Phenotype (%) [12]: 96%
- Population Mitotic Cells (%) [12]: 29%
- Population Normal (%) [12]: 89%
- Population Pyknosed Nuclei (%) [12]: 59%
- Population Tubulin-Different-Phenotype (%) [12]: 94%
- Total Cell Count [12]: 211
